Experimental data: ChEMBL document CHEMBL4196116, “3-Aryl-1,2,4-oxadiazole Derivatives Active Against Human Rhinovirus” (ACS Med Chem Lett, 2018)

How the values were obtained:
rhinovirus B14 = assay: Antiviral activity against Human rhinovirus B14 infected in human H1HeLa cells assessed as inhibition of viral replication after 3 days by MTT assay; type: functional, organism-based; settings: Rhinovirus B, H1-HeLa, 72 h
Procedure, shortened: (§1)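 Anti-rhinovirus EC50 against hRV-B14, -A21 and -A71 determined in H1HeLa cells. Read-out is MTT cell viability. EC50 is the concentration that inhibits viral replication by 50%. Pleconaril serves as reference.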

rhinovirus A21 = assay: Antiviral activity against Human rhinovirus A21 infected in human H1HeLa cells assessed as inhibition of viral replication after 3 days by MTT assay; type: functional, organism-based; settings: Rhinovirus A, H1-HeLa, 72 h; procedure, shortened: as §1
[1] = Cytotoxicity against human H1HeLa cells assessed as reduction in cell viability after 3 days by MTT assay; type: cell-based, H1-HeLa
[2] = Antiviral activity against Human rhinovirus A71 infected in human H1HeLa cells assessed as inhibition of viral replication after 3 days by MTT assay; type: functional, cell-based; settings: Rhinovirus A, H1-HeLa, 72 h; procedure, shortened: as §1
[3] = Metabolic stability in rat liver microsomes assessed as parent compound remaining at 1 uM after 30 mins in presence of NADPH by LC/MS/MS analysis; type: ADME, microsome; settings: read-out: Stability
Procedure, shortened: (§2)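 Phase I metabolic stability in rat or human liver microsomes, reported as % parent remaining after 30 min. Buspirone serves as reference. Values are mean ± SD of at least three independent experiments.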

[4] = Metabolic stability in human liver microsomes assessed as parent compound remaining at 1 uM after 30 mins in presence of NADPH by LC/MS/MS analysis; type: ADME, microsome; settings: read-out: Stability; procedure, shortened: as §2
[5] = Terminal half life in Sprague-Dawley rat at 5 mg/kg, iv by LC/MS/MS analysis; type: ADME, organism-based; settings: in vivo, read-out: beta t1/2 (converted)
Procedure, shortened: (§3)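 Male Sprague–Dawley rats, n = 3, given 5 mg·kg–1 intravenously or 10 mg·kg–1 orally. Plasma deproteinized in acetonitrile and assayed by LC–MS/MS. Parameters derived from concentration–time data by noncompartmental analysis. Values reported as mean ± standard deviation.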

[6] = Cmax in Sprague-Dawley rat at 10 mg/kg, po by LC/MS/MS analysis; type: ADME, organism-based; set-up: dose 10 mg/kg, route oral; settings: in vivo; procedure, shortened: as §3
[7] = AUC (infinity) in Sprague-Dawley rat at 5 mg/kg, iv by LC/MS/MS analysis; type: ADME, organism-based; set-up: dose 5 mg/kg, route intravenous, time infinity; settings: in vivo; procedure, shortened: as §3
[8] = AUCt in Sprague-Dawley rat at 10 mg/kg, po by LC/MS/MS analysis; type: ADME, organism-based; settings: in vivo; procedure, shortened: as §3
[9] = AUC (infinity) in Sprague-Dawley rat at 10 mg/kg, po by LC/MS/MS analysis; type: ADME, organism-based; set-up: dose 10 mg/kg, time infinity, route oral; settings: in vivo; procedure, shortened: as §3
[10] = Volume of distribution at steady state in Sprague-Dawley rat at 5 mg/kg, iv by LC/MS/MS analysis; type: ADME, organism-based; settings: in vivo, read-out: Vdss; procedure, shortened: as §3
[11] = Terminal half life in Sprague-Dawley rat at 10 mg/kg, po by LC/MS/MS analysis; type: ADME, organism-based; settings: in vivo, read-out: beta t1/2 (converted); procedure, shortened: as §3
[12] = Oral bioavailability in Sprague-Dawley rat at 10 mg/kg by LC/MS/MS analysis; type: ADME, organism-based; settings: in vivo; procedure, shortened: as §3
[13] = AUCt in Sprague-Dawley rat at 5 mg/kg, iv by LC/MS/MS analysis; type: ADME, organism-based; settings: in vivo; procedure, shortened: as §3
[14] = Clearance in Sprague-Dawley rat at 5 mg/kg, iv by LC/MS/MS analysis; type: ADME, organism-based; settings: in vivo; procedure, shortened: as §3
[15] = Tmax in Sprague-Dawley rat at 10 mg/kg, po by LC/MS/MS analysis; type: ADME, organism-based; settings: in vivo; procedure, shortened: as §3

Row | SMILES | EC50 (rhinovirus B14) [nM] | EC50 (rhinovirus A21) [nM] | CC50 at 72 h [1] [nM] | EC50 [2] [nM] | also measured
1 | CNC(=O)c1cc(Oc2cccc(-c3noc(C(C)C)n3)c2)ccn1 | 12800 | 2100 | 54200 | 150 | –
2 | CNC(=O)c1cc(Oc2ccc3c(C)c(-c4noc(C5CC5)n4)sc3c2)ccn1 | 470 | 60 | 6800 | 31 | –
3 | CNC(=O)c1cc(Oc2c(C)cc(-c3noc(C(C)C)n3)cc2C)ccn1 | 300 | 69 | 7400 | 11 | remaining at 0.5 h, 1 µM [3]: 37.1%; remaining at 0.5 h, 1 µM [4]: 61.1%
4 | CNC(=O)c1cc(Oc2ccc(-c3noc(C(C)C)n3)nc2)ccn1 | 11500 | 39100 | > 100000 | 6700 | –
5 | CCc1nc(-c2sc3cc(Oc4ccnc(C(=O)NC)c4)ccc3c2C)no1 | 430 | 77 | 5200 | 14 | –
6 | CNC(=O)c1cc(Oc2ccc(-c3noc(C(C)C)n3)c(C)c2)ccn1 | 66 | 22 | 30500 | 3.7 | remaining at 0.5 h, 1 µM [3]: 59.6%; half-life [5]: 4.6 h; Cmax [6]: 3900 ng/mL; AUC(0-inf) [7]: 31800 ng·h/mL; AUC(0-t) [8]: 17400 ng·h/mL; AUC(0-inf) [9]: 17400 ng·h/mL; Vd [10]: 0.611 L/kg; half-life [11]: 3.2 h; remaining at 0.5 h, 1 µM [4]: 40.7%; bioavailability [12]: 27.8%; AUC(0-t) [13]: 31300 ng·h/mL; clearance [14]: 2.63 mL/min/kg; Tmax [15]: 2.7 h
7 | CNC(=O)c1cc(Oc2cccc(-c3noc(CC(C)C)n3)c2)ccn1 | > 19100 | 2700 | 19100 | 370 | –
8 | CNC(=O)c1cc(Oc2ccc(-c3noc(C(F)(F)F)n3)cc2)ccn1 | 9300 | > 35000 | 35000 | 1600 | –
9 | CNC(=O)c1cc(Oc2ccc3c(C)c(-c4noc(C(F)(F)F)n4)sc3c2)ccn1 | 2000 | 990 | > 100000 | 300 | –
10 | Cc1cc(-c2noc(C(C)C)n2)ccc1Oc1ccnc(C(=O)N(C)C)c1 | 490 | > 1400 | 1400 | > 1400 | –
11 | CNC(=O)c1cc(Oc2ccc(-c3noc(COC)n3)cc2)ccn1 | 8300 | 2100 | 63400 | 1700 | –
12 | CNC(=O)c1cc(Oc2ccc3cc(-c4noc(C)n4)ccc3c2)ccn1 | 1700 | 110 | 6900 | 8.4 | –
13 | CCc1nc(-c2ccc(Oc3ccnc(C(=O)NC)c3)c(C)c2)no1 | 390 | 230 | 25200 | 3.9 | –
14 | O=C1CC2(CCCC2)CC(=O)N1CCCCN1CCN(c2ncccn2)CC1 [BUSPIRONE] | – | – | – | – | remaining at 0.5 h, 1 µM [3]: 0.1%; remaining at 0.5 h, 1 µM [4]: 3.5%
15 | CNC(=O)c1cc(Oc2ccc(-c3noc(C)n3)cc2)ccn1 | 33700 | 8700 | > 100000 | 1600 | –
16 | CNC(=O)c1cc(Oc2ccc3c(C)c(C(=O)OC(C)C)sc3c2)ccn1 | – | – | – | – | remaining at 0.5 h, 1 µM [3]: 1%; remaining at 0.5 h, 1 µM [4]: 42.7%
17 | CC(C)c1nc(-c2ccc(Oc3ccnc(C(=O)N(C)C)c3)cc2)no1 | 280 | > 9000 | 9000 | > 9000 | –
18 | CNC(=O)c1cc(Oc2ccc3c(C)c(-c4noc(C(C)C)n4)sc3c2)ccn1 | 73 | 300 | 5500 | 13 | remaining at 0.5 h, 1 µM [3]: 99.2%; remaining at 0.5 h, 1 µM [4]: 69.8%
19 | CNC(=O)c1cc(Oc2ccc(-c3noc(C(C)C)n3)cc2C)ccn1 | 73 | 29 | 8900 | 2.5 | remaining at 0.5 h, 1 µM [3]: 35.1%; remaining at 0.5 h, 1 µM [4]: 9.9%
20 | CNC(=O)c1cc(Oc2ccc(-c3noc(C(C)C)n3)cc2)ccn1 | 73 | 380 | 16100 | 34 | –
21 | CCc1nc(-c2ccc(Oc3ccnc(C(=O)NC)c3)cc2)no1 | 1100 | 130 | 43700 | 31 | –
22 | CNC(=O)c1cc(Oc2ccc(-c3noc(C4CC4)n3)cc2)ccn1 | 520 | 400 | 32300 | 50 | –
23 | CNC(=O)c1cc(Oc2ccc(-c3noc(CC(C)C)n3)cc2)ccn1 | > 23400 | 2200 | 23400 | 340 | –
24 | CNC(=O)c1cc(Oc2ccc(-c3noc(C4CC4)n3)cc2C)ccn1 | 340 | 400 | 20000 | 12 | –
25 | Cc1cc(-c2noc(C(C)C)n2)cc(C)c1Oc1ccnc(C(=O)N(C)C)c1 | > 1800 | > 1800 | 1800 | > 1800 | –
26 | CNC(=O)c1cc(Oc2cccc(-c3noc(COC)n3)c2)ccn1 | > 100000 | 40300 | > 100000 | 2000 | –
27 | CNC(=O)c1cc(Oc2ccc3c(C)c(-c4noc(C)n4)sc3c2)ccn1 | 650 | 59 | > 100000 | 61 | –
28 | Cc1cc(CCCOc2c(C)cc(-c3noc(C(F)(F)F)n3)cc2C)on1 [PLECONARIL] | 92 | – | – | 9.4 | –
